We go through two molecules from PMC11612064 (EJNMMI Radiopharmacy and Chemistry, 2024).

For one data set, the target named is ACE2 (Homo sapiens, UniProt Q9BYF1). The data set is described as follows: In vivo biodistribution studies. Details: species or system humanized ACE2 mice. The following applies: 30 min after injection, i.v. tail vein 3.7 MBq/kg, mean ± SD, n = 3. In a few lines:
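Male humanized ACE2 knock-in mice (C57BL/6 background, 6 weeks old) under 1.5% isoflurane, kept warm, received the ¹⁸F-labelled test compound by lateral tail vein and were killed by cervical dislocation 30 min later. Organs were weighed and gamma-counted, decay-corrected to euthanasia, and reported as %ID/g. Anti-ACE2 IHC AOD (integrated optical density/area) was linearly regressed against %ID/g.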

In another data set the test system is human ACE2. The conditions noted are these: ref Wang et al. [2024], Joshi et al. [2016]; cited from earlier work.
The target in data set [1] is bovine carboxypeptidase A. The conditions noted are these: ref Wang et al. [2024], Joshi et al. [2016]; cited from earlier work.
The test system of a further data set is human testicular ACE. The conditions noted are these: ref Wang et al. [2024], Joshi et al. [2016]; cited from earlier work.

Where only a bound is given, the exact number is not on record here.

ACE2, sequence (Q9BYF1 18-805): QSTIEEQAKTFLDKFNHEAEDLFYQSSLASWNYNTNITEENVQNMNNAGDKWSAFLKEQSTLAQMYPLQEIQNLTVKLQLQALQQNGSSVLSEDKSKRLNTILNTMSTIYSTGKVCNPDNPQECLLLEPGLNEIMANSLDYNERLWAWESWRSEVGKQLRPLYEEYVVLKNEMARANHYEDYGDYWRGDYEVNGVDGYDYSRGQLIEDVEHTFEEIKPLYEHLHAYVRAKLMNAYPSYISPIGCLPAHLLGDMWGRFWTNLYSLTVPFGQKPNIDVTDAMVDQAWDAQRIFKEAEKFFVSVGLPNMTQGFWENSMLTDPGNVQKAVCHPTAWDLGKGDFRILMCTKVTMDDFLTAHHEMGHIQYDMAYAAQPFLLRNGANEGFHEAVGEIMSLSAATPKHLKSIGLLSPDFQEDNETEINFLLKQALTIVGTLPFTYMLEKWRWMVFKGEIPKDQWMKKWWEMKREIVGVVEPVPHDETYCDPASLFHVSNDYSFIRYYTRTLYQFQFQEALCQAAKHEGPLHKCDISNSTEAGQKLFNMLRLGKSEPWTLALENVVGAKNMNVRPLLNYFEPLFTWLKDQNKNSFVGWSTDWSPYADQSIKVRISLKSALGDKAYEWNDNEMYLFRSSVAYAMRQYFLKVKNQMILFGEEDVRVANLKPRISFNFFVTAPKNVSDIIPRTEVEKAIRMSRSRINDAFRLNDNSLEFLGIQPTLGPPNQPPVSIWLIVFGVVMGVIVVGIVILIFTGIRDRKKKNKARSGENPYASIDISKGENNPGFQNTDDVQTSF

On to `CC(C)C[C@H](N[C@@H](Cc1cncn1Cc1cc([18F])cc(Cl)c1)C(=O)O)C(=O)O` [^18F-MLN-4760], for which, at ACE2, the “Tissue uptake, Belly fat” value worked out at 0.48 ± 0.45 %ID/g; the “Tissue uptake, Cerebellum” value turned out to be 0.40 ± 0.22 %ID/g; the “Tissue uptake, Cerebrum” value is reported as 3.18 ± 4.31 %ID/g; the “Tissue uptake, Eyeball” value is recorded as 2.84 ± 0.74 %ID/g. In addition, at ACE2, the “Tissue uptake, Heart” value was found to be 3.26 ± 0.28 %ID/g; the “Tissue uptake, Kidneys” value was found to be 4.73 ± 0.58 %ID/g; the “Tissue uptake, Large intestine” value was 3.34 ± 1.88 %ID/g; the “Tissue uptake, Liver” value stood at 2.31 ± 0.77 %ID/g. Moreover, at ACE2, the “Tissue uptake, Lung” value was determined as 2.49 ± 1.09 %ID/g; the “Tissue uptake, Medulla” value worked out at 1.83 ± 0.27 %ID/g; the “Tissue uptake, Muscle” value stood at 2.27 ± 0.75 %ID/g; the “Tissue uptake, Oesophagus” value came out at 11.32 ± 4.13 %ID/g. Further, at ACE2, the “Tissue uptake, Parotid” value was found to be 1.93 ± 0.79 %ID/g; the “Tissue uptake, Shoulder fat” value is listed as 2.84 ± 1.56 %ID/g; the “Tissue uptake, Small intestine” value turned out to be 2.74 ± 0.90 %ID/g; the “Tissue uptake, Spleen” value amounted to 1.58 ± 2.11 %ID/g. Further, on ACE2, the “Tissue uptake, Stomach” value is 3.34 ± 2.71 %ID/g and the “Tissue uptake, Testicles” value is given as 2.91 ± 1.95 %ID/g.

A word on the IC50: it is the concentration that gives 50% inhibition. Consider `CC(C)C[C@H](N[C@@H](Cc1cncn1Cc1cc(Cl)cc(Cl)c1)C(=O)O)C(=O)O` [MLN-4760], for which the IC50 with human ACE2 is 0.00044 µM; in data set [1], 27 µM; in the data set with human testicular ACE, above 100 µM.
